Data as given in article PMC3021469 (Investigative radiology, 2010).

How the values were obtained:
[1] = commercial extracellular fluid agent, on the order of; ref not given; cited from earlier work
[2] = biological target: human serum albumin (HSA) (Homo sapiens, UniProt P02768); type: physicochemical; conditions: albumin-bound; fit of variable temperature NMRD; (SD)
Summary of the method: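 Samples were 0.1 mM Gd complex with 0.67 mM HSA (4.5% w/v) in pH 7.4 HEPES-buffered saline, Gd by ICP-MS. 1H NMRD profiles were recorded on a field-cycling relaxometer at 5, 15, 25 and 35 °C over 0.01–50 MHz (0.0002–1.2 T), with 22 points per curve. Variable-temperature profiles were fitted using a Lipari-Szabo treatment.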

Chain of human serum albumin (HSA) (P02768 25-609): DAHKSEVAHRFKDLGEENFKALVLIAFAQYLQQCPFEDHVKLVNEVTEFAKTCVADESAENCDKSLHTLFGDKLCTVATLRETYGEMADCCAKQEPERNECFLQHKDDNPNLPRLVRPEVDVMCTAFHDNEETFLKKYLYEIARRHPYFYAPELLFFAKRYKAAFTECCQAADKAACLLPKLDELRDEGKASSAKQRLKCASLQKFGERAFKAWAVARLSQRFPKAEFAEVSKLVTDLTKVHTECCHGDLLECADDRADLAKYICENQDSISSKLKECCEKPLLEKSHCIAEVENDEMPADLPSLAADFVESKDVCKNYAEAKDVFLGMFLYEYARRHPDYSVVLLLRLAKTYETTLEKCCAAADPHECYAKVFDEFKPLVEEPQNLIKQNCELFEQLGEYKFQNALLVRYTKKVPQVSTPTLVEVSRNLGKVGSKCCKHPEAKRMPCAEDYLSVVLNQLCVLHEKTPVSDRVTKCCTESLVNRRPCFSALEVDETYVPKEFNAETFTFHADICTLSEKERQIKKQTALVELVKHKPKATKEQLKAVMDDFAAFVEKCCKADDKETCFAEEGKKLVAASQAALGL

| Compound | relaxivity r1 [1] [mM⁻¹ s⁻¹] | F^2 (Lipari-Szabo order parameter) [2] | ΔH^‡ (activation energy for water exchange) [2] | Δ^2 (transient zero field splitting parameter) [2] | τv (correlation time of transient ZFS modulation) [2] |
| --- | --- | --- | --- | --- | --- |
| O=C([O-])CN(CCN(CC(=O)[O-])CC(=O)O)CCN(CC(=O)[O-])CC(=O)O.[Gd+3] [Gd-DTPA] | ~4 |  |  |  |  |
| Gd1b |  | 0.46 (0.01) | 42.3 (4.2) kJ/mol | 3.39 (0.12) 10^18 s^-2 | 22 (3) ps |
